Assay results from PubChem BioAssay.
Calls of active or inactive are those of the source.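 Rule for the calls, unless noted: active = inhibition of the reporter signal at or above 50%; inactive = inhibition below 50%.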

Legend:
[1] = inhibitors of TNFa-induced NFkB p65 translocation, primary screen, imaging, HUVEC, MLSMR starter and 10KST1 sets (AID 438;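 active = inhibition above 20% together with a positive visual image hit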;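 note: compound added about 3h40 before a 20 min TNFalpha stimulation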;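 for inhibition: signal is the nuclear over cytoplasmic p65 intensity ratio per well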); conditions: HUVEC TNFa-induced p65 nuclear translocation; cell count: measured here: nuclei count (cytotoxicity indicator), at 2.08 µM; inhibition: at 2 µM, stronger effect = higher value, 0% TNFa-plus-vehicle, 100% no-TNFa wells
[2] = inhibitors of mutant huntingtin aggregation, primary screen, imaging, exon1htt(103Q)mCFP cells, high-content imaging (AID 483;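 active = visual image review flags a hit and inhibition of aggregation exceeds 20%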;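 note: compound exposure lasted 3 days before fixation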;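 for nuclei count: percent of the per-plate median nuclei count of sample wells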); conditions: exon1htt(103Q)mCFP cell line, aggregate imaging, at 2 µM; inhibition of aggregation: stronger effect = higher value; nuclei count: measured here: cell count, toxicity
[3] = inhibitors of E-selectin induction by TNFa, primary screen, imaging, HUVEC, immunofluorescence, MLSMR starter and 10KST1 sets (AID 487;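 active = visually confirmed hit in the image check and inhibition above 20%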;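 for inhibition: signal is fraction of cell area covered by stained E-selectin grains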;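 for nuclei count: 100% = median nuclei count of all wells on the same plate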); conditions: HUVEC TNFalpha-induced E-selectin immunofluorescence imaging, at 2 µM; inhibition: stronger effect = higher value; nuclei count: measured here: cell number, toxicity
[4] = biological target: Voltage-gated potassium channel subunit beta-2 (Rattus norvegicus) (UniProt P62483); assay: KvBeta enzyme negative modulators, primary screen, biochemical, NADPH fluorescence (AID 622;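 active = fluorescence slope higher than the sample average by over 3 SD, cut at about -0.22 in these data, passing the limit was not always enough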;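 note: slope of raw intensity against log time taken from 70 to 1610 s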); conditions: recombinant KvBeta, 4-cyanobenzaldehyde reduction, at 10 µM, stronger effect = higher value
[5] = biological target: Voltage-gated potassium channel subunit beta-2 (Rattus norvegicus) (UniProt P62483); assay: KvBeta positive modulators, primary screen, biochemical, NADPH fluorescence (AID 623;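 active = NADPH fluorescence slope more negative than the mean of all samples by about 3 SD, 99.7% confidence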;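 note: fluorescence intensity change per second fitted from 20 to 320 s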); conditions: Recombinant KvBeta, NADPH fluorescence decrease slope, 10 min; at 10 µM; stronger effect = lower value
[6] = biological target: Muscarinic acetylcholine receptor M4 (Homo sapiens) (UniProt P08173); assay: compounds altering M4/GIRK thallium flux, either direction, primary screen, M4 allosteric agonist project, cell-based, HEK293 M4/GIRK, BTC-AM (AID 625;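 active = fluorescence slope after compound addition differing from the mean of all tested samples at 99.7% confidence, mostly higher but some lower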;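 note: thallium influx through GIRK channels coupled to M4 in HEK293 cells with BTC-AM dye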); conditions: at 10 µM, actives lie on both sides
Method in brief: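 Assay system: HEK293 cells with M4 receptor and GIRK channels / Controls: carbachol and DMSO controls / Schedule: 1 h dye loading, 2 min kinetic read / Technique: kinetic fluorescence with BTC-AM dye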

[7] = inhibitors of Sendai virus-induced IRF3 signaling, primary screen, TLR/RLR signaling modifier project, cell-based, Sendai virus stimulus, luciferase, 10K MLSCN set (AID 602276;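 active = inhibition at or above 50% at 10 µM; inactive = inhibition below 50%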;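 note: firefly luciferase from ISG56 promoter only with Renilla not read in this screen; 0% = Sendai virus plus DMSO and 100% = medium plus DMSO without virus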); conditions: HEK293 RL24 IRF3 luciferase reporter, at 10 µM, stronger effect = higher value
[8] = inhibitors of poly I:C-induced TLR3 signaling, primary screen, cell-based, poly I:C stimulus, luciferase, 10K MLSCN set (AID 602277); conditions: HEK293-TLR3 RL24 IRF3 luciferase reporter, at 10 µM, stronger effect = higher value

Chain of Voltage-gated potassium channel subunit beta-2 (Rattus norvegicus) (P62483 whole entry, looked up): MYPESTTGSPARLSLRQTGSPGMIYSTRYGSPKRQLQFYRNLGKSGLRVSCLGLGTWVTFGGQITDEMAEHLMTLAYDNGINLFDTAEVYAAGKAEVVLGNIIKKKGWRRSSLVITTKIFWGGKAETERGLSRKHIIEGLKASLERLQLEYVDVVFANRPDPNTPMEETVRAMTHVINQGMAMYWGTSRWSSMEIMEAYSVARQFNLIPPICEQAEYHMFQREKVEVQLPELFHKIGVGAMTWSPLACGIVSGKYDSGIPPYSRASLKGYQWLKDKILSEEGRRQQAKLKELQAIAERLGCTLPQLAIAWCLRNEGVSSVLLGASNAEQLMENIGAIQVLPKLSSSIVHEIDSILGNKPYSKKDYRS
Chain of Muscarinic acetylcholine receptor M4 (Homo sapiens) (P08173 whole entry, looked up): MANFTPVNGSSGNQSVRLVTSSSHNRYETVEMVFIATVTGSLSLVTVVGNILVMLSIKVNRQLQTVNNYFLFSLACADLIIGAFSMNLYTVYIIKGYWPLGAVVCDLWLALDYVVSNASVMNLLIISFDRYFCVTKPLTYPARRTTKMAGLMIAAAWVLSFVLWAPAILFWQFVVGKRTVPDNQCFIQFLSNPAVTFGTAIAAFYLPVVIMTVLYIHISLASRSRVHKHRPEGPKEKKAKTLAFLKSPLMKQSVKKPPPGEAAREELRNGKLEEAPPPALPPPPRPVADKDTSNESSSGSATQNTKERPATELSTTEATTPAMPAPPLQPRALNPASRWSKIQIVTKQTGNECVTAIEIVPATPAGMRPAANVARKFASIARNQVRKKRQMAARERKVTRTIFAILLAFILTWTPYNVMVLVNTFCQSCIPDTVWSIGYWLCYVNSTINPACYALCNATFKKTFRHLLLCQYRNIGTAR

SMILES	cell count [1]	inhibition [1]	inhibition of aggregation [2]	nuclei count [2]	inhibition [3]	nuclei count [3]	fluorescence slope [4]	NADPH fluorescence slope [5]	fluorescence slope [6]	inhibition [7]	inhibition [8]
Cc1ccc(-n2ncc3c(=O)n(CC(=O)NC4CCCCC4)cnc32)cc1C	281	-0.3% (inactive)	4.3% (inactive)	96.7%	-3.3% (inactive)	106%	-0.575 (inactive)	2.2e-05 (inactive)	0.00615 (inactive)	13.5% (inactive)	15.1% (inactive)
CCOc1cc(N2CCOCC2)c(OCC)cc1NC(=O)CSc1cccc[n+]1[O-]	506	10.6% (inactive)	2.4% (inactive)	109%	-56.8% (inactive)	115%	-0.506 (inactive)	-0.000267 (inactive)	0.00543 (inactive)	15.1% (inactive)	18.2% (inactive)
O=C(c1cccs1)N1CCc2ccccc21	335	-3.8% (inactive)	5% (inactive)	104%	-59.6% (inactive)	111%	-0.511 (inactive)	-5e-05 (inactive)	0.00554 (inactive)	-42% (inactive)	-100% (inactive)
Cc1cccc(-n2ncc3c(NCc4ccccn4)ncnc32)c1	351	-16.8% (inactive)	4.2% (inactive)	101%	0.4% (inactive)	122%	-0.592 (inactive)	-4.2e-05 (inactive)	0.00598 (inactive)	-33.2% (inactive)	-129% (inactive)
COc1ccc(C)cc1S(=O)(=O)N1CCN(Cc2ccccc2)CC1	708	-7.1% (inactive)	-4.2% (inactive)	98.5%	-41.3% (inactive)	102%	-0.558 (inactive)	-1.1e-05 (inactive)	0.00529 (inactive)	21.4% (inactive)	19.5% (inactive)
COCCNC(=O)c1cc2c(-c3ccccc3F)nn(C)c2s1	401	-5.4% (inactive)	-28.5% (inactive)	96.8%	-12.9% (inactive)	120%	-0.523 (inactive)	-3.7e-06 (inactive)	0.00439 (inactive)	12.1% (inactive)	-0.79% (inactive)
FC(F)(F)c1nnc2ccc(NCn3nnc4ccccc43)nn12	562	-27.6% (inactive)	18.9% (inactive)	85.2%	16.1% (inactive)	94.1%	-0.434 (inactive)	3.1e-05 (inactive)	0.00533 (inactive)	12.7% (inactive)	3.14% (inactive)
CCOc1ccc(C(=O)N(Cc2ccc(N(C)C)cc2)C2CCS(=O)(=O)C2)cc1 (stereo not drawn)	249	-12.2% (inactive)	2.5% (inactive)	75%	-56.2% (inactive)	96.7%	-0.618 (inactive)	-3.1e-05 (inactive)	0.00328 (inactive)	19.7% (inactive)	23.5% (inactive)
Cn1c(SCc2cccc3ccccc23)nnc1-c1ccco1	574	1.6% (inactive)	3.5% (inactive)	101%	-63% (inactive)	103%	-0.545 (inactive)	2.1e-05 (inactive)	0.00593 (inactive)	-8.19% (inactive)	-65.7% (inactive)
O=C(CCSc1nnc(-c2ccncc2)o1)Nc1ccccc1	680	-3.9% (inactive)	1% (inactive)	107%	-26.7% (inactive)	114%	-0.512 (inactive)	-6.6e-05 (inactive)	0.0061 (inactive)	1.76% (inactive)	12.2% (inactive)
Cc1c(NC(=O)C(C)OC(=O)COc2cccc3c2OC(C)(C)C3)c(=O)n(-c2ccccc2)n1C (stereo not drawn)	652	-11.6% (inactive)	-3.5% (inactive)	129%	-45.4% (inactive)	122%	-0.59 (inactive)	-7.7e-05 (inactive)	0.00305 (inactive)	4.56% (inactive)	14.8% (inactive)
COc1ccc2c(c1)CCc1c(C(=O)NCc3cccnc3)noc1-2	358	5.4% (inactive)	-6.5% (inactive)	103%	-85.6% (inactive)	89.1%	-0.462 (inactive)	-0.000203 (inactive)	0.00462 (inactive)	-37.2% (inactive)	-67.9% (inactive)
c1ccc(-c2cn3cccnc3n2)cc1	746	-0.7% (inactive)	12.5% (inactive)	92.7%	-66.8% (inactive)	123%	-0.0209 (active)	-3.7e-06 (inactive)	0.00503 (inactive)	-12.5% (inactive)	-40.2% (inactive)
NC1=NC(c2ccc(Cl)cc2)n2c(nc3ccccc32)N1 (stereo not drawn)	780	3.5% (inactive)	-8.4% (inactive)	125%	-15.2% (inactive)	113%	-0.584 (inactive)	1.3e-05 (inactive)	0.00539 (inactive)	16.5% (inactive)	18.6% (inactive)
CCN(CC)S(=O)(=O)c1ccc2c(c1)c(=O)c(C(=O)NCCOC)cn2C	203	6.9% (inactive)	2.8% (inactive)	100%	-24.6% (inactive)	112%	-0.231 (inactive)	-3.4e-05 (inactive)	0.00464 (inactive)	19.3% (inactive)	15.8% (inactive)
COC(=O)c1ccccc1NC(=O)c1noc2c1CCC2	251	0.3% (inactive)	6.7% (inactive)	100%	-15.1% (inactive)	120%	-0.597 (inactive)	-2.5e-05 (inactive)	0.0051 (inactive)	13.1% (inactive)	22.8% (inactive)
O=C(CN1C(=O)NC(Cc2ccccc2)C1=O)Nc1ccccc1 (stereo not drawn)	436	0% (inactive)	8.9% (inactive)	59.4%	-32.2% (inactive)	111%	-0.594 (inactive)	-5.2e-06 (inactive)	0.00658 (inactive)	-15.9% (inactive)	-20.9% (inactive)
CC(=O)C1=C(O)C(=O)N(Cc2cccnc2)C1c1ccccc1 (stereo not drawn)	429	-2% (inactive)	-8.8% (inactive)	97.7%	-58.9% (inactive)	115%	-0.537 (inactive)	-2.4e-05 (inactive)	0.00492 (inactive)	6.76% (inactive)	18.6% (inactive)
CS(=O)(=O)N(CC(=O)NC1CC1)c1cccc(F)c1	387	-2.3% (inactive)	0.3% (inactive)	113%	-44.3% (inactive)	113%	-0.555 (inactive)	-5e-05 (inactive)	0.00595 (inactive)	8.69% (inactive)	14.7% (inactive)
CCN1CCN(S(=O)(=O)c2ccc(S(=O)(=O)N(CC)Cc3ccccc3)cc2)CC1	579	-0.8% (inactive)	-9.2% (inactive)	104%	-27.9% (inactive)	108%	-0.527 (inactive)	4.3e-06 (inactive)	0.00522 (inactive)	16.4% (inactive)	16.6% (inactive)
O=C(NCC(=O)N(CCc1ccccc1)C(C(=O)NC1CCCC1)c1cccnc1)c1ccco1 (stereo not drawn)	464	6.5% (inactive)	2.2% (inactive)	108%	-126% (inactive)	141%	-0.493 (inactive)	1.4e-05 (inactive)	0.00509 (inactive)	7.14% (inactive)	6.57% (inactive)
COc1ccc(-n2nc(C(=O)Nc3ccc4c(c3)OCO4)c3c4ccccc4n(C)c3c2=O)cc1	218	4.3% (inactive)	-21.9% (inactive)	47.3%	-66% (inactive)	97.1%	-0.566 (inactive)	4e-06 (inactive)	0.0112 (active)	10.3% (inactive)	24.3% (inactive)
COc1cccc(-n2nnnc2SCC(=O)NCc2ccco2)c1	423	-3.3% (inactive)	-7.7% (inactive)	94%	-44.9% (inactive)	128%	-0.548 (inactive)	-2.6e-05 (inactive)	0.00522 (inactive)	19.3% (inactive)	21.4% (inactive)
Nc1nnc(-c2ccccc2)c(-c2ccccc2)n1	676	-2.1% (inactive)	26.8% (inactive)	83.9%	-71.1% (inactive)	111%	-0.522 (inactive)	-3.6e-05 (inactive)	0.00428 (inactive)	0.988% (inactive)	14.6% (inactive)
COC(=O)C1=C(C)OC(N)=C(C#N)C1c1ccccc1 (stereo not drawn)	428	1.7% (inactive)	5.6% (inactive)	114%	-73.1% (inactive)	116%	-0.568 (inactive)	-6.5e-06 (inactive)	0.0048 (inactive)	11.5% (inactive)	16.7% (inactive)
Cc1cc(NC(=O)c2ccc(Cl)cc2)no1	206	0.8% (inactive)	41.9% (active)	92%	-58.4% (inactive)	83.6%	-0.561 (inactive)	1.1e-05 (inactive)	0.00496 (inactive)	-41.1% (inactive)	-168% (inactive)
CCOc1ccc(-c2noc(-c3ccncc3)n2)cc1OCC	807	1.7% (inactive)	33.6% (inactive)	106%	-21.2% (inactive)	117%	-0.533 (inactive)	4e-05 (inactive)	0.023 (active)	4.12% (inactive)	-4.62% (inactive)
Cc1c(Cc2ccccc2)sc(N)c1C(N)=O	335	-13% (inactive)	-0.8% (inactive)	115%	-32.2% (inactive)	113%	-0.574 (inactive)	-2.6e-06 (inactive)	0.00569 (inactive)	9.38% (inactive)	10.8% (inactive)
